From ChEMBL document CHEMBL4428030, “Design and Synthesis of Structure-Simplified Derivatives of Gonytolide for the Promotion of Innate Immune Responses” (J Nat Prod, 2016) come the findings set out here.

Active and inactive are the calls of the source. The calls are words filed in the database; no cut-off is given here.

A short description of data set [1]: Cytotoxicity against Drosophila melanogaster S2 cells assessed as reduction in cell viability at 10 ug/ml by WST8 assay. Type of data set: cell-based. The gist of the method:
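S2 cells kept at 25 °C in Schneider's medium with 10% FBS and 1% antibiotics/antimycotics. Viability read by colorimetric WST-8 conversion.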

Data set [2] has as its system Drosophila. Description: Stimulation of innate immune response in Drosophila third-instar larvae assessed as DAP-type peptidoglycans-mediated Dpt-LacZ activation at 10 ug/ml after 12 hrs by beta-galactosidase reporter gene assay. The format is functional, organism-based. The gist of the method: (§1)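 Opened third-instar Dpt-lacZ larvae cultured whole in Schneider's medium with 20% FBS and 1% antibiotics/antimycotics, 25 °C, six larvae per condition as replicates. Compound added from DMSO together with 100 ng/mL E. coli peptidoglycan for 12 h. Each larva sonicated in phosphate buffer (60 mM Na2HPO4, 40 mM NaH2PO4, 10 mM KCl, 1 mM MgCl2) and spun 10000g, 4 °C, 10 min. Supernatant β-galactosidase normalized to total protein.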
In general terms: Reporter assays use an easily measured gene product as a stand-in for the process of interest.

Data set [3] relates to Drosophila. Description: Stimulation of innate immune response in Drosophila third-instar larvae assessed as DAP-type peptidoglycans-mediated Dpt-LacZ activation at 1 to 10 ug/ml after 12 hrs by beta-galactosidase reporter gene assay. Type of data set: functional, organism-based. Put shortly:
as §1

The next data set has as its system HUVEC. Description: Stimulation of innate immune response in HUVEC assessed as increase in TNFalpha-stimulated IL-8 production at 10 ug/ml preincubated for 3 hrs followed by TNFalpha stimulation measured after 12 hrs by ELISA. Type of data set: functional, cell-based. Conditions: Homo sapiens. The gist of the method:
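HUVECs grown in EGM-2 at 37 °C, 5% CO2. Cells preincubated ±compound for 3 h, then given 11 μL of 10 ng/mL hTNF-α (stock added to 100 μL well). Supernatants collected after a further 12 h for ELISA.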

The subject of data set [4] is Drosophila. The data set is described as follows: Stimulation of innate immune response in Drosophila third-instar larvae assessed as DAP-type peptidoglycans-mediated Dpt-LacZ activation at 10 ug/ml after 12 hrs by beta-galactosidase reporter gene assay relative to control. The format is functional. Put shortly:
as §1

As to `COc1cc(C)c(-c2c(C)cc(OC)c3c(=O)cc(CCCCOC(C)=O)oc23)c2oc(CCCCOC(C)=O)cc(=O)c12`, in data set [1], the Activity entry is recorded as “Non-Toxic”. The outcome in the data set with Drosophila [2] was Active.
On to `COc1cc(C)c(-c2c(C)cc(OC)c3c(=O)cc(CCCCO)oc23)c2oc(CCCCO)cc(=O)c12`, for which, in the data set on Drosophila [3], the outcome was inactive.
As for `COc1ccc(-c2cc(=O)c3c(OC)cc(C)c(-c4c(C)cc(OC)c5c(=O)cc(-c6ccc(OC)cc6)oc45)c3o2)cc1`, the Activity entry in data set [1] is “Non-Toxic”. Besides, the result with HUVEC and with Drosophila [2] was Active.
Turning to `COC(=O)[C@]1([C@@H]2CCC(=O)O2)CC(=O)c2c(O)cc(C)c(-c3c(C)cc(O)c4c3O[C@@](C(=O)OC)([C@@H]3CCC(=O)O3)CC4=O)c2O1`, the result in the data set on HUVEC was Active. Moreover, the “fold change (FC)” value with Drosophila [4] is reported as over 3. For the same compound, the Activity entry in the data set with Drosophila [3] is “Dose-dependent effect”.
`COC(=O)CCCc1cc(=O)c2c(OC)cc(C)c(-c3c(C)cc(OC)c4c(=O)cc(CCCC(=O)OC)oc34)c2o1`: the Activity result in data set [1] is on record as “Non-Toxic”. Also, the outcome in the data set with HUVEC and with Drosophila [2] was Active.
